ChEMBL document CHEMBL4732051, “The discovery of potent small molecule activators of human STING” (Eur J Med Chem, 2021)
The source made the active and inactive calls. No cut-off for these calls is given here.

Columns and labels:
[1] = tested on: Stimulator of interferon genes protein (Homo sapiens), Q86WV6 [R71H,G230A,R293Q]; test: Activation of human STING HAQ mutant expressed in HEK293T cells assessed as phosphorylation at (Ser366) at 10 uM incubated for 2 hrs and measured by Western blot analysis; format: cell-based; conditions: filed as activator
Outline: (§1)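 HEK293T clones stably carrying each human STING variant, picked by blasticidin selection and limiting dilution. 5 x 10^5 cells were exposed to compound at 10μM for 2 h, lysed in RIPA with phosphatase and protease inhibitors, and 10 μg protein run on 10% SDS-PAGE. Immunoblots probed for pSTING (Ser366), pIRF3 (Ser396), total STING, IRF3 and actin, detected by ECL.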

[2] = AUC in BALB/c mouse at 10 mg/kg, po measured up to 24 hrs by LC-MS/MS analysis; format: ADME, organism-based; parameters: route oral, dose 10 mg/kg, time <=24; conditions: in vivo
Outline: (§2)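 Overnight-fasted mice, n=3 per group, single dose by lateral tail vein (iv) or oral gavage (po). Retro-orbital blood under isoflurane at 2 min–24 h (iv) or 5 min–24 h (po). Plasma spun at 1500 x g, 15 min, 4 °C, stored -80 °C, then analysed by LCMS.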

[3] = Half life in BALB/c mouse at 5 mg/kg, iv measured up to 24 hrs by LC-MS/MS analysis; format: ADME, organism-based; conditions: in vivo; outline: as §2
[4] = tested on: CCRF-SB; test: Activation of human wild type STING R232 expressed in CCRF-SB cells assessed as phosphorylation at (Ser396) at 10 uM incubated for 2 hrs and measured by Western blot analysis; conditions: filed as activator
[5] = biological target: hERG (KCNH2) (Homo sapiens, UniProt Q12809); test: Inhibition of human ERG at 10 uM
[6] = Cmax in BALB/c mouse at 10 mg/kg, po measured up to 24 hrs by LC-MS/MS analysis; format: ADME, organism-based; parameters: route oral, dose 10 mg/kg, time <=24; conditions: in vivo; outline: as §2
[7] = biological target: T1, Stimulator of interferon genes protein (Homo sapiens, UniProt Q86WV6); test: Activation of wild-type human STING expressed in HEK293T cells assessed as IRF3 reporter activation measured after 20 hrs by luciferase reporter gene assay; format: cell-based
[8] = biological target: T1, Stimulator of interferon genes protein; test: Activation of human STING in human PBMC cells assessed as induction of IL6 expression at 10 uM measured by qt-PCR analysis; format: cell-based; conditions: filed as activator
Outline: (§3)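 2 x 10^5 freshly isolated human PBMC from healthy donors, separated on Histopaque, given a single compound concentration. Harvested early (6 hr) or late (20h). Cytokine mRNA read by qRT-PCR as relative normalized expression (fold) against vehicle-treated cells.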

[9] = Oral bioavailability in BALB/c mouse at 10 mg/kg measured up to 24 hrs by LC-MS/MS analysis; format: ADME, organism-based; conditions: in vivo
Outline: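 Overnight-fasted mice, randomized, n=3 per group, each given a single dose by lateral tail vein (iv) or oral gavage. Blood (50 μl per point, under isoflurane) was taken from the retro-orbital plexus. Sampling was at 2 min–24 h after iv and 5 min–24 h after oral dosing. Plasma was separated at 1500 x g for 15 min at 4 °C, stored at -80 °C, and analysed by LCMS.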

[10] = biological target: Cytochrome P450 3A4 (Homo sapiens, UniProt P08684); test: Inhibition of CYP3A4 (unknown origin); format: ADME
[11] = tested on: Stimulator of interferon genes protein (Homo sapiens), Q86WV6 [R71H,G230A,R293Q]; test: Induction of STING HAQ mutant (unknown origin) expressed in HEK293T cells assessed as increase in luciferase coupled ISG54-ISRE activity incubated for 18 hrs luciferase reporter gene assay; format: cell-based; conditions: filed as activator
[12] = Cmax in BALB/c mouse at 5 mg/kg, iv measured up to 24 hrs by LC-MS/MS analysis; format: ADME, organism-based; parameters: route intravenous, dose 5 mg/kg, time <=24; conditions: in vivo; outline: as §2
[13] = tested on: Stimulator of interferon genes protein (Homo sapiens), Q86WV6 [G230A,R293Q]; test: Activation of human STING AQ mutant expressed in HEK293T cells assessed as phosphorylation at (Ser366) at 10 uM incubated for 2 hrs and measured by Western blot analysis; format: cell-based; conditions: filed as activator; outline: as §1
[14] = biological target: T1, Stimulator of interferon genes protein; test: Activation of human STING in human PBMC cells assessed as induction of CXCL10 expression at 10 uM incubated upto 24 hrs and measured by qt-PCR analysis; format: cell-based; conditions: filed as activator, time hrs <=24; outline: as §3
[15] = tested on: HEK293T; test: Activation of human STING H232 mutant expressed in HEK293T cells assessed as phosphorylation of IRF-3 at (Ser396) at 10 uM incubated for 2 hrs and measured by Western blot analysis; format: cell-based; conditions: filed as activator; outline: as §1
[16] = AUC in BALB/c mouse at 5 mg/kg, iv measured up to 24 hrs by LC-MS/MS analysis; format: ADME, organism-based; parameters: route intravenous, dose 5 mg/kg, time <=24; conditions: in vivo; outline: as §2
[17] = tested on: Stimulator of interferon genes protein (Homo sapiens), Q86WV6 [UNDEFINED MUTATION]; test: Activation of human STING R232 in human CCRF-SB cells assessed as phosphorylation at (Ser366) at 10 uM incubated for 2 hrs and measured by Western blot analysis; format: cell-based; conditions: filed as activator
Outline: (§4)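 Tumor cell lines or human primary cells carrying endogenous STING variants; STING KO cells as control. 10µM for 2 h, then lysed in RIPA with phosphatase and protease inhibitors. 10 μg protein on 10% SDS-PAGE, blotted for pSTING (Ser366), pIRF3 (Ser396), STING, IRF3 and actin, ECL detection.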

[18] = biological target: T1, Stimulator of interferon genes protein; test: Activation of human STING in human PBMC cells assessed as induction of TNFalpha expression at 10 uM measured by qt-PCR analysis; format: cell-based; conditions: filed as activator; outline: as §3
[19] = tested on: Stimulator of interferon genes protein (Homo sapiens), Q86WV6 [UNDEFINED MUTATION]; test: Activation of human STING R232 in human MDA-MB-468 cells assessed as phosphorylation of IRF3 at (Ser396) at 10 uM incubated for 2 hrs and measured by Western blot analysis; format: cell-based; conditions: filed as activator; outline: as §4
[20] = Stability in mouse plasma at 37 degC by LC-MS/MS analysis; format: ADME, cell-free
Outline: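 Compound at 10 μM was incubated in mouse or human plasma at 37°C and its stability assessed.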

[21] = Chemical stability of compound in buffer at pH 3 to 8
[22] = biological target: Cytochrome P450 2C9 (Homo sapiens, UniProt P11712); test: Inhibition of CYP2C9 (unknown origin); format: ADME
[23] = tested on: Stimulator of interferon genes protein (Homo sapiens), Q86WV6 [G230A,R293Q]; test: Activation of human STING AQ mutant expressed in HEK293T cells assessed as phosphorylation of IRF-3 at (Ser396) at 10 uM incubated for 2 hrs and measured by Western blot analysis; format: cell-based; conditions: filed as activator; outline: as §1
[24] = tested on: HEK293T; test: Induction of STING H232 mutant (unknown origin) expressed in HEK293T cells assessed as increase in luciferase coupled ISG54-ISRE activity incubated for 18 hrs luciferase reporter gene assay; format: cell-based; conditions: Homo sapiens, filed as activator
[25] = biological target: Stimulator of interferon genes protein (Macaca fascicularis) (UniProt A0A2K5TV20); test: Activation of cynomolgus monkey STING; conditions: filed as activator
Chain of Stimulator of interferon genes protein (Macaca fascicularis) (A0A2K5TV20 as listed by the source): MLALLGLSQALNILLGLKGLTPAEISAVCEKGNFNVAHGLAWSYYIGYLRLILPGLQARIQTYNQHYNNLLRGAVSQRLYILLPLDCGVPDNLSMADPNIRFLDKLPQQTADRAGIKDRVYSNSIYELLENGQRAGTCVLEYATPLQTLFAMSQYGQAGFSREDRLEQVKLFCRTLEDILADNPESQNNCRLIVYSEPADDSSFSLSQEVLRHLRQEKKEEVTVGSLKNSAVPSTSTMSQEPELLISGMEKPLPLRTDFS

T1 sequence (Q86WV6 whole entry): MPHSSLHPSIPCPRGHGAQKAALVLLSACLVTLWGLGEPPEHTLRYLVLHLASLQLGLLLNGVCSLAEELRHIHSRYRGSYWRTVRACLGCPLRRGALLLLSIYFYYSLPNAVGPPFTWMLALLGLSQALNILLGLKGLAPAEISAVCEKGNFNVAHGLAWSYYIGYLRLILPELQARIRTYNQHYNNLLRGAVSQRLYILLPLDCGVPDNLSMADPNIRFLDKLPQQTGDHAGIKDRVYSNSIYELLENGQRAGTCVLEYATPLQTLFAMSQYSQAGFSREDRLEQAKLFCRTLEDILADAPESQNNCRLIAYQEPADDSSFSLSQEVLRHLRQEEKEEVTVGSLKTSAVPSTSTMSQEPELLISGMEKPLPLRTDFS
Chain of Stimulator of interferon genes protein (Homo sapiens), Q86WV6 [G230A,R293Q] (Q86WV6 whole entry G230A/R293Q): as the sequence (Q86WV6 whole entry) above, with G230A, R293Q counted along it
Chain of Stimulator of interferon genes protein (Homo sapiens), Q86WV6 [R71H,G230A,R293Q] (Q86WV6 whole entry R71H/G230A/R293Q): as the sequence (Q86WV6 whole entry) above, with R71H, G230A, R293Q counted along it
Chain of Stimulator of interferon genes protein (Homo sapiens), Q86WV6 [UNDEFINED MUTATION] (Q86WV6 whole entry, looked up, change not shown): as the sequence (Q86WV6 whole entry) above
Chain of Cytochrome P450 2C9 (P11712 whole entry): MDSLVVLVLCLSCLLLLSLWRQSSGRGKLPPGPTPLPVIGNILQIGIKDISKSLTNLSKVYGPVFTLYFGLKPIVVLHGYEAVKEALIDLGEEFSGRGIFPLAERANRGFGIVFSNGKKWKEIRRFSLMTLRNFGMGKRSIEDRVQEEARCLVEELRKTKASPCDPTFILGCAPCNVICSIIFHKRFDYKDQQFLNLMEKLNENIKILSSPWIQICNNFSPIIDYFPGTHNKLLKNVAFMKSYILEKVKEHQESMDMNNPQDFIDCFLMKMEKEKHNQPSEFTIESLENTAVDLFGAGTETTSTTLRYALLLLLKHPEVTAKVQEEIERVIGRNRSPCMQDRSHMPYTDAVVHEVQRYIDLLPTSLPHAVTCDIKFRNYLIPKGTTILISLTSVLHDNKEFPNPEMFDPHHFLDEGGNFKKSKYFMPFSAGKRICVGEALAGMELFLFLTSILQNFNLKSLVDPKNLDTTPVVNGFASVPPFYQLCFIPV
Chain of Cytochrome P450 3A4 (P08684 whole entry): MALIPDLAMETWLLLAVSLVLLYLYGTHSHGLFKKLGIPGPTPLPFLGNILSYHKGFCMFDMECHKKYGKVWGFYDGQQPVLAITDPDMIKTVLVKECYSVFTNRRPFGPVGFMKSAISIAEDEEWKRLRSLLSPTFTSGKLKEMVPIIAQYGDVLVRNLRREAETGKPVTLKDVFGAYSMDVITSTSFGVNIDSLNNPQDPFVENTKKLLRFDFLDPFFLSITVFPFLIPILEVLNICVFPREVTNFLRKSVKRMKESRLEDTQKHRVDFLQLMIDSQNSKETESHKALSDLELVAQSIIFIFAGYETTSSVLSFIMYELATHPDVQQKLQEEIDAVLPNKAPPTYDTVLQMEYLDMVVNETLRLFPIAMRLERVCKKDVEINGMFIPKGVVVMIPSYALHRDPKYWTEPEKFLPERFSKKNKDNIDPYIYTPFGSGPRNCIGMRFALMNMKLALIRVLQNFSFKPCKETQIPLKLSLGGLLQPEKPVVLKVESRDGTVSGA
Chain of hERG (KCNH2) (Q12809 whole entry): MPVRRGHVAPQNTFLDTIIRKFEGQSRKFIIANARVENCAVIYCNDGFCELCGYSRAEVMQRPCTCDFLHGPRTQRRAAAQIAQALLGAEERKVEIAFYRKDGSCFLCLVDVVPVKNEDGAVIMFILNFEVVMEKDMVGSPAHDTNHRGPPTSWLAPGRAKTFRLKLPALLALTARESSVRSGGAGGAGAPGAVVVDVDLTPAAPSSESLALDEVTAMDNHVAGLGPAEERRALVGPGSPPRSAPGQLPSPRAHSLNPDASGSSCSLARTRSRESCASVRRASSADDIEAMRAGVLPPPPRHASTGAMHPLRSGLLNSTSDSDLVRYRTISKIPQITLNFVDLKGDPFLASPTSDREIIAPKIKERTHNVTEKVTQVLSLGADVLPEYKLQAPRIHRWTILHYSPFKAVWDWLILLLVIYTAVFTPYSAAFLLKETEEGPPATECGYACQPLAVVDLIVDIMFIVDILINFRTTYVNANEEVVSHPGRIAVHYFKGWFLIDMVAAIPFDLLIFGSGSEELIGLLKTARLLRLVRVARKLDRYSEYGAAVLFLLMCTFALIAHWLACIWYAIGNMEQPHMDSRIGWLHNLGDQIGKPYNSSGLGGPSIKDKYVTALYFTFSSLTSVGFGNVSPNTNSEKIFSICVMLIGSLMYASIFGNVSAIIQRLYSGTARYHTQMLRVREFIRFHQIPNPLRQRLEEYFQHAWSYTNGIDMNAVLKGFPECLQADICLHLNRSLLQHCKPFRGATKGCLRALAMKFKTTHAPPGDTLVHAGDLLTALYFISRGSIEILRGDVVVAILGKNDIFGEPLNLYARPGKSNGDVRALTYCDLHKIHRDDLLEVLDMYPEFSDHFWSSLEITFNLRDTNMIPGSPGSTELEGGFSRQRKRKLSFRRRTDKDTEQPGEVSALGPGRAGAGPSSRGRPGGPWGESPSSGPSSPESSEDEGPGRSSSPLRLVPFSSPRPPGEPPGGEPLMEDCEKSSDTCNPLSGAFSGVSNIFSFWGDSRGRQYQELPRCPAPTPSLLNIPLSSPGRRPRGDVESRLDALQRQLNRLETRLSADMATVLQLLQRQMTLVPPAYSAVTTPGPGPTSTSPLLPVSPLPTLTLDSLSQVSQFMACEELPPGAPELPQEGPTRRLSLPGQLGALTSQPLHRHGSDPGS

Activity [1]: Active
AUC at 24 h [2]: 2090 ng·h/mL
half-life [3]: 1.41 h
Cmax [6]: 1720 ng/mL
EC50 [7]: 185 nM
bioavailability [9]: 86%
inhibition (INH) [10]: Not Active
Activity [11]: Active
Cmax [12]: 1870 ng/mL
Activity [13]: Active
AUC at 24 h [16]: 1220 ng·h/mL
Activity [17]: Active
Activity [19]: Active
Stabilty [20]: Stable
Stabilty [21]: Stable
inhibition (INH) [22]: Not Active
Activity [23]: Active
Activity [25]: Active
SMILES: CC1(C)C(=O)N(Cc2c(F)cccc2Cl)c2cc(C(=O)NCc3c(F)cc(F)cc3F)ccc21
Activity [4]: Active
inhibition at 10 µM [5]: 20%
Activity [8]: Active
Activity [14]: Active
Activity [15]: Active
Activity [18]: Active
Activity [24]: Active
